# Measured values as given in ChEMBL document CHEMBL1121429, “Soft drugs. 1. Labile quaternary ammonium salts as soft antimicrobials” (J Med Chem, 1980).
# Experiments:
# Salmonella typhimurium [1] = assay: Minimum inhibitory concentration of salt was tested against Salmonella Typhimurium […] at 0.1 M NaH2PO4 adjusted to pH 7.0; assay type: functional; conditions: Salmonella enterica
# Salmonella typhimurium [2] = system: Salmonella typhimurium
# Pseudomonas aeruginosa [3] = assay: Sterilization time for contact germicidal efficiency (CGE) of salt was tested against at Pseudomonas aeruginosa at pH 7.0, concentration 1031 ppm; assay type: functional, organism-based
# Pseudomonas aeruginosa [4] = assay: Sterilization time for contact germicidal efficiency (CGE) of salt was tested against at Pseudomonas aeruginosa at pH 8.0, concentration 1042 ppm; assay type: functional, organism-based
# Streptococcus pyogenes [5] = system: Streptococcus pyogenes
# Staphylococcus aureus [6] = assay: Minimum inhibitory concentration of salt was tested against Staphylococcus aureus aureus at 0.1 M NaH2PO4 adjusted to pH 7.0; assay type: functional
# Procedure, shortened: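 Bacteria grown 18-20 h at 37 °C in tryptose phosphate broth, adjusted to OD650 0.01, then diluted into double-strength medium to about 2 × 10^5 viable organisms/mL. Compound in 0.1 M NaH2PO4 pH 7.0 was serially twofold diluted into sterile water and added 1:1 to the cultures. MIC read after 18-20 h at 37 °C, with viability, sterility and buffer controls.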
# Staphylococcus aureus [7] = assay: Sterilization time for contact germicidal efficiency (CGE) of salt was tested against at Staphylococcus aureus at pH 8.0, concentration 1042 ppm; assay type: functional, organism-based
# Staphylococcus aureus [8] = assay: Sterilization time for contact germicidal efficiency (CGE) of salt was tested against Staphylococcus aureus at pH 7.0, concentration 1031 ppm; assay type: functional, organism-based
# Streptococcus pyogenes [9] = assay: Sterilization time for contact germicidal efficiency (CGE) of salt was tested against at Streptococcus pyogenes at pH 6.0, concentration 1007 ppm; assay type: functional, organism-based
# Pseudomonas aeruginosa [10] = system: Pseudomonas aeruginosa
# Pseudomonas aeruginosa [11] = assay: Sterilization time for contact germicidal efficiency (CGE) of salt was tested against at Pseudomonas aeruginosa at pH 6.0, concentration 1007 ppm; assay type: functional, organism-based
# Streptococcus pyogenes [12] = assay: Sterilization time for contact germicidal efficiency (CGE) of salt was tested against at Streptococcus pyogenes at pH 7.0, concentration 1031 ppm; assay type: functional, organism-based
# Staphylococcus aureus [13] = assay: Sterilization time for contact germicidal efficiency (CGE) of salt was tested against at Staphylococcus aureus at pH 7.0, concentration 1031 ppm; assay type: functional, organism-based
# Staphylococcus aureus [14] = assay: Sterilization time for contact germicidal efficiency (CGE) of salt was tested against at Staphylococcus aureus at pH 6.0, concentration 1007 ppm; assay type: functional, organism-based
# Streptococcus pyogenes [15] = assay: Sterilization time for contact germicidal efficiency (CGE) of salt was tested against at Streptococcus pyogenes at pH 8.0, concentration 1042 ppm; assay type: functional, organism-based
# Staphylococcus aureus [16] = assay: Sterilization time for contact germicidal efficiency (CGE) of salt was tested against Staphylococcus aureus at pH 7.0, concentration 610 ppm; assay type: functional
# Procedure, shortened: (§1)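 Test solutions of the quaternary salt in buffer stood 30 min at room temperature. 0.2 mL of overnight broth culture was added to 5 mL of solution. Inocula: S. aureus ATCC 6538 6-8 × 10^6 cfu/mL, P. aeruginosa ATCC 9027 12-13 × 10^6/mL, S. pyogenes ATCC 19615 5 × 10^6 cfu/mL. At 0.5-30 min intervals a loop was subcultured into nutrient broth and incubated 7 days at 37 °C. Sterilization time is the first interval giving no growth.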
# Streptococcus pyogenes [17] = assay: Sterilization time for contact germicidal efficiency (CGE) of salt was tested against Streptococcus pyogenes at pH 7.0, concentration 610 ppm; assay type: functional; procedure, shortened: as §1
# Pseudomonas aeruginosa [18] = assay: Sterilization time for contact germicidal efficiency (CGE) of salt was tested against Pseudomonas aeruginosa at pH 7.0, concentration 610 ppm; assay type: functional; procedure, shortened: as §1
# Streptococcus pyogenes [19] = assay: Sterilization time for contact germicidal efficiency (CGE) of salt was tested against at Streptococcus pyogenes at pH 7.0, concentration 1042.1 ppm; assay type: functional
# Procedure, shortened: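 Streptococcus pyogenes ATCC 19615 overnight culture, 5 × 10^6 cfu/mL; 0.2 mL into 5 mL test solution of salt in buffer, left 30 min at room temperature beforehand. At timed intervals (0.5 to 30 min), a 3-mm loop was transferred to sterile nutrient broth and incubated at 37 °C for 7 days. Sterilization time is the shortest interval without growth; buffer-only and viability controls were run.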
# Staphylococcus aureus [20] = assay: Sterilization time for contact germicidal efficiency (CGE) of salt was tested against Staphylococcus aureus at pH 7.0, concentration 1042.1 ppm; assay type: functional; procedure, shortened: as §1
# Pseudomonas aeruginosa [21] = assay: Sterilization time for contact germicidal efficiency (CGE) of salt was tested against at Pseudomonas aeruginosa at pH 7.0, concentration 1042.1 ppm; assay type: functional; procedure, shortened: as §1
# Streptococcus pyogenes [22] = assay: Sterilization time for contact germicidal efficiency (CGE) of salt was tested against at Streptococcus pyogenes at pH 8.0, concentration 1018 ppm; assay type: functional
# Pseudomonas aeruginosa [23] = assay: Sterilization time for contact germicidal efficiency (CGE) of salt was tested against at Pseudomonas aeruginosa at pH 6.0, concentration 1018 ppm; assay type: functional
# [24] = Toxicity of the salt was tested on white swiss male mice after intraperitoneal administration; assay type: organism-based; conditions: mouse, in vivo, ip
# Procedure, shortened: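 Male White Swiss mice (MCR-ICR), 20-23 g, 10-20 per dose. Salt given in isotonic NaCl, pH 7.0 (adjusted with sodium bicarbonate). LD50 with confidence limits was calculated by Litchfield–Wilcoxon.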
# Staphylococcus aureus [25] = assay: Sterilization time for contact germicidal efficiency (CGE) of salt was tested against at Staphylococcus aureus at pH 8.0, concentration 1018 ppm; assay type: functional
# Streptococcus pyogenes [26] = assay: Sterilization time for contact germicidal efficiency (CGE) of salt was tested against at Streptococcus pyogenes at pH 6.0, concentration 1018 ppm; assay type: functional
# [27] = Toxicity of the salt was tested on white swiss male mice after oral administration; assay type: organism-based; conditions: mouse, in vivo
# Procedure, shortened: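 Male White Swiss mice (MCR-ICR), 20-23 g, 10-20 per dose, dosed orally. At higher doses the salt was given in 0.8% NaCl brought to pH 5.84 with sodium bicarbonate. LD50 was calculated by Litchfield–Wilcoxon.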
# Streptococcus pyogenes [28] = assay: Sterilization time for contact germicidal efficiency (CGE) of salt was tested against at Streptococcus pyogenes at pH 7.0, concentration 1038.7 ppm; assay type: functional
# Staphylococcus aureus [29] = assay: Sterilization time for contact germicidal efficiency (CGE) of salt was tested against at Staphylococcus aureus at pH 6.0, concentration 1018 ppm; assay type: functional
# Pseudomonas aeruginosa [30] = assay: Sterilization time for contact germicidal efficiency (CGE) of salt was tested against at Pseudomonas aeruginosa at pH 7.0, concentration 1038.7 ppm; assay type: functional
# Streptococcus pyogenes [31] = assay: Sterilization time for contact germicidal efficiency (CGE) of salt was tested against at Streptococcus pyogenes at pH 7.0, concentration 936.0 ppm; assay type: functional
# Pseudomonas aeruginosa [32] = assay: Sterilization time for contact germicidal efficiency (CGE) of salt was tested against at Pseudomonas aeruginosa at pH 7.0, concentration 1039 ppm; assay type: functional
# Staphylococcus aureus [33] = assay: Sterilization time for contact germicidal efficiency (CGE) of salt was tested against Staphylococcus aureus at pH 7.0, concentration 1038.7 ppm; assay type: functional
# Staphylococcus aureus [34] = assay: Sterilization time for contact germicidal efficiency (CGE) of salt was tested against Staphylococcus aureus at pH 7.0, concentration 936.0 ppm; assay type: functional
# Streptococcus pyogenes [35] = assay: Sterilization time for contact germicidal efficiency (CGE) of salt was tested against at Streptococcus pyogenes at pH 7.0, concentration 1039 ppm; assay type: functional
# Pseudomonas aeruginosa [36] = assay: Sterilization time for contact germicidal efficiency (CGE) of salt was tested against at Pseudomonas aeruginosa at pH 8.0, concentration 1018 ppm; assay type: functional
# Staphylococcus aureus [37] = assay: Sterilization time for contact germicidal efficiency (CGE) of salt was tested against at Staphylococcus aureus at pH 7.0, concentration 1039 ppm; assay type: functional
# Pseudomonas aeruginosa [38] = assay: Sterilization time for contact germicidal efficiency (CGE) of salt was tested against at Pseudomonas aeruginosa at pH 7.0, concentration 936.0 ppm; assay type: functional
compound,measurement,setting,value
CCCCCCCCCCCCCCCC(=O)OC[n+]1ccccc1.[Cl-],MIC,Salmonella typhimurium [1],1070 µg/mL
Hexadecyl-trimethyl-ammonium bromide,MIC,Salmonella typhimurium [2],64.3 p.p.m.
same,TIME,Pseudomonas aeruginosa [3],0.00833 h
same,TIME,Pseudomonas aeruginosa [4],0.00833 h
same,MIC,Streptococcus pyogenes [5],< 2 p.p.m.
same,MIC,Staphylococcus aureus [6],< 2 p.p.m.
same,TIME,Staphylococcus aureus [7],0.00833 h
same,TIME,Staphylococcus aureus [8],0.00833 h
same,TIME,Streptococcus pyogenes [9],0.00833 h
same,MIC,Pseudomonas aeruginosa [10],128 p.p.m.
same,MIC,Bacillus subtilis,< 2 p.p.m.
same,TIME,Pseudomonas aeruginosa [11],0.00833 h
same,TIME,Streptococcus pyogenes [12],0.00833 h
same,TIME,Staphylococcus aureus [13],0.00833 h
same,TIME,Staphylococcus aureus [14],0.00833 h
same,TIME,Streptococcus pyogenes [15],0.00833 h
CCCCCCCCCCCC(=O)O [DODECANOATE],Time,Staphylococcus aureus [16],>30 min
same,Time,Streptococcus pyogenes [17],>30 min
same,Time,Pseudomonas aeruginosa [18],>30 min
CCCCCCCCCCCCCC(=O)OC[n+]1ccccc1.[Cl-],Time,Streptococcus pyogenes [19],0.5 min
same,Time,Staphylococcus aureus [20],1 min
same,Time,Pseudomonas aeruginosa [21],1 min
CCCCCCCCCCCCCCCC[n+]1ccccc1.[Cl-],Time,Streptococcus pyogenes [22],0.5 min
same,Time,Pseudomonas aeruginosa [23],0.5 min
same,LD50,[24],10 mg/kg
same,Time,Staphylococcus aureus [25],0.5 min
same,Time,Streptococcus pyogenes [26],0.5 min
same,LD50,[27],108 mg/kg
same,Time,Streptococcus pyogenes [28],0.5 min
same,Time,Staphylococcus aureus [29],0.5 min
same,Time,Pseudomonas aeruginosa [30],0.5 min
same,Time,Streptococcus pyogenes [31],0.5 min
same,Time,Pseudomonas aeruginosa [32],0.5 min
same,Time,Staphylococcus aureus [33],0.5 min
same,Time,Staphylococcus aureus [34],0.5 min
same,Time,Streptococcus pyogenes [35],0.5 min
same,Time,Pseudomonas aeruginosa [36],0.5 min
same,Time,Staphylococcus aureus [37],0.5 min
same,Time,Pseudomonas aeruginosa [38],0.5 min
